Reference: paper PMC7720656 (Journal of medicinal chemistry, 2020)
Entries after “also recorded” stand apart in the source; their conditions may differ. Marks after values point to notes of the source that are not given here.

What was measured:
MRSA strain NRS70 = test: Time-kill assays; type: cell-based, Staphylococcus aureus; details: NRS70, 0.5 to 16 × MIC
Outline: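 Cultures of MRSA NRS70 were exposed to the test compound, with a no-antibiotic control tube. At 3, 6, 12 and 24 h, aliquots were plated on LB agar for colony counts, with a detection limit of >50 CFU/mL. A ≥3-log10 drop from the starting inoculum counted as bactericidal. Run in triplicate.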

S. aureus ATCC29213 = test: MIC by microdilution, S. aureus ATCC29213; type: cell-based, Staphylococcus aureus; details: for increase in MIC with added bovine serum albumin: S. aureus ATCC29213; for antibacterial activity, active / inactive / antibacterial activity in words: by MIC with S. aureus ATCC29213
Pharmacokinetics in mice = type: in vivo; details: for clearance relative to hepatic blood flow: mice
[1] = system: S. haemolyticus ATCC 29970; test: MIC against Gram-positive organisms; type: cell-based; details: Staphylococcus haemolyticus, ATCC29970, read-out: MIC S. haemolyticus ATCC 29970
allosteric site of PBP2a = details: read-out: Kd for binding to the allosteric site of PBP2a; ref [23]; cited from earlier work
[2] = mice, 10 mg/kg iv; ref Bouley [25]; cited from earlier work
[3] = plasma protein binding; ref [26]; cited from earlier work

Row | SMILES | antibacterial activity, active / inactive (S. aureus ATCC29213) | antibacterial activity in words (S. aureus ATCC29213) | further results
1 | N#Cc1ccc(/C=C/c2nc3ccccc3c(=O)n2-c2cc(C(=O)O)ccc2F)cc1 [compound 73, (E)-3-(5-Carboxy-2-fluorophenyl)-2-(4-cyanostyryl)-quinazolin-4(3H)-one] | active |  | time-kill behaviour of compound alone (MRSA strain NRS70): bacteriostatic; increase in MIC with added bovine serum albumin (S. aureus ATCC29213): ≤ 4 fold; clearance (Pharmacokinetics in mice; female, ICR, mouse, plasma, iv, 10 mg/kg): 7.7 mL/min/kg; clearance relative to hepatic blood flow (Pharmacokinetics in mice; 10 mg/kg iv): < 10%; MIC [1]: ≤ 4 µg/mL
2 | O=C(O)c1cccc(-n2c(CCc3ccc(F)cc3)nc3ccccc3c2=O)c1 [compound 115] |  |  | increase in MIC with added bovine serum albumin (S. aureus ATCC29213): ≤ 4 fold
3 | C#Cc1ccc(/C=C/c2nc3ccccc3c(=O)n2-c2cccc(S(N)(=O)=O)c2)cc1 [compound 113] |  |  | clearance relative to hepatic blood flow (Pharmacokinetics in mice; 5 mg/kg iv): > 10%
4 | N#Cc1ccc(/C=C/c2nc3ccccc3c(=O)n2-c2cccc(C(=O)O)n2)cc1 [compound 83] |  | loss of antibacterial property; also recorded: loss of activity | 
5 | CCN1CCN(C(=O)N[C@@H](C(=O)N[C@@H]2C(=O)N3[C@@H]2SC(C)(C)[C@@H]3C(=O)O)c2ccccc2)C(=O)C1=O [piperacillin] |  |  | Kd (allosteric site of PBP2a): 400 µM
6 | N#Cc1ccc(/C=C/c2nc3ccccc3c(=O)n2-c2cccc(NC(=O)NCc3cnc[nH]3)c2)cc1 [compound 92] |  | detrimental to the activity | 
7 | N#Cc1ccc(CSc2nc3ccccc3c(=O)n2-c2cccc(C(=O)O)c2)cc1 [compound 125] |  |  | increase in MIC with added bovine serum albumin (S. aureus ATCC29213): ≤ 4 fold
8 | N#Cc1ccc(/C=C/c2nc3ccccc3c(=O)n2-c2cccc(S(N)(=O)=O)c2)cc1 [compound 94] | active |  | increase in MIC with added bovine serum albumin (S. aureus ATCC29213): ≤ 4 fold; clearance relative to hepatic blood flow (Pharmacokinetics in mice; 5 mg/kg iv): > 10%
9 | N#Cc1ccc(/C=C/c2nc3ccccc3c(=O)n2-c2cc(C(=O)O)ccc2C(F)(F)F)cc1 [compound 76] | inactive | loss of antibacterial property | 
10 | COc1ccc(C(=O)O)cc1-n1c(/C=C/c2ccc(C#N)cc2)nc2ccccc2c1=O [compound 79] |  | loss of antibacterial property | 
11 | N#Cc1ccc(/C=C/c2nc3ccccc3c(=O)n2-c2cc(O)cc(C(=O)O)c2)cc1 [compound 77] | inactive |  | 
12 | O=C(O)c1cccc(-n2c(/C=C/c3ccc(I)cc3)nc3ccccc3c2=O)c1 [compound 59] | active |  | 
13 | N#Cc1ccc(/C=C/c2nc3ccccc3c(=O)n2-c2cc(C(=O)O)ccn2)cc1 [compound 84] |  | loss of antibacterial property; also recorded: loss of activity | 
14 | N#Cc1ccc(/C=C/c2nc3ccccc3c(=O)n2-c2cccc(C(=O)O)c2)cc1 [compound 1, (E)-3-(3-Carboxyphenyl)-2-(4-cyanostyryl)quinazolin-4(3H)-one] |  | potent activity | time-kill behaviour of compound alone (MRSA strain NRS70): bacteriostatic; increase in MIC with added bovine serum albumin (S. aureus ATCC29213): ≤ 4 fold; CL [2]: 6.9 mL/min/kg
15 | N#Cc1ccc(/C=C/c2nc3ccccc3c(=O)n2-c2cccc(NC(=O)NCCc3cnc[nH]3)c2)cc1 [compound 93] |  | detrimental to the activity | 
16 | O=C(O)c1cccc(-n2c(/C=C/C3CC3)nc3ccccc3c2=O)c1 [compound 48] |  | loss of activity | 
17 | N#Cc1ccc(/C=C/c2nc3ccccc3c(=O)n2-c2cccc(NC(=O)C(F)(F)F)c2)cc1 [compound 88] | active |  | 
18 | N#Cc1ccc(/C=C/c2nc3ccccc3c(=O)n2-c2cccc(CNC(=O)C(F)(F)F)c2)cc1 [compound 99] | active |  | 
19 | N#Cc1ccc(/C=C/c2nc3ccccc3c(=O)n2-c2cccc(N)c2)cc1 [compound 111] |  | potent activity | 
20 | Cc1ccc(C(=O)O)cc1-n1c(/C=C/c2ccc(C#N)cc2)nc2ccccc2c1=O [compound 75] | active | retained acceptable MIC values | 
21 | O=C(O)c1cccc(-n2c(/C=C/c3ccc(Cl)cc3)nc3ccccc3c2=O)c1 [compound 58] | active |  | increase in MIC with added bovine serum albumin (S. aureus ATCC29213): ≤ 4 fold
22 | CC(=O)NS(=O)(=O)c1cccc(-n2c(/C=C/c3ccc(C#N)cc3)nc3ccccc3c2=O)c1 [compound 95] | active |  | 
23 | N#Cc1ccc(/C=C/c2nc3ccccc3c(=O)n2-c2cc(C(=O)O)ccc2Cl)cc1 [compound 74] | active | retained acceptable MIC values | 
24 | N#Cc1ccc(/C=C/c2nc3ccccc3c(=O)n2-c2cc(C(=O)O)ccc2O)cc1 [compound 78] | inactive | loss of antibacterial property | 
25 | C#Cc1ccc(/C=C/c2nc3ccccc3c(=O)n2-c2cccc(C(=O)O)c2)cc1 [compound 57] | active |  | PPB [3]: 99.6 ± 0.04^h %
26 | N#Cc1ccc(/C=C/c2nc3ccccc3c(=O)n2-c2cccc(C(=O)O)c2O)cc1 [compound 81] |  | loss of antibacterial property | 
